ChEMBL document CHEMBL5252669, “Semisynthetic blasticidin S ester derivatives show enhanced antibiotic activity” (RSC Med Chem, 2023)
Active and inactive are the calls of the source. The rule behind the calls is not given here.

System: Candida albicans
Test: Antifungal activity against Candida albicans assessed as zone of inhibition incubated for 18 hrs by spot on lawn assay
Format: functional, organism-based
Conditions: not given
Outline: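 Overnight LB cultures diluted to OD600 0.01 in 0.7% LB top agar, overlaid on 1.5% LB agar; 5 mg mL−1 aqueous compound spotted at 35, 25, 10 and 5 μg with 1:1 water/methanol vehicle spot; 37 °C, 18 h; inhibition zone diameter measured by ruler.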

Compound	Activity
CN(CC[C@H](N)CC(=O)N[C@H]1C=C[C@H](n2ccc(N)nc2=O)O[C@@H]1C(=O)O)C(=N)N.Cl	Active

System: not listed separately
Test: Cytotoxicity against human MRC5 cells incubated for 24 hrs by MTS assay
Format: toxicity, cell-based
Conditions: not given
Outline: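 MRC-5 lung fibroblasts seeded 5000 per well; medium replaced with compound 16–192 μg mL−1 or matching 1:1 methanol:water vehicle; 24 h, then MTS 3–4 h; absorbance 490 nm; viability relative to untreated cells, normalized to vehicle; CC50 from two independent assays in duplicate, mean ± SD.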

Compound	CC50 at 24 h
CN(CC[C@H](N)CC(=O)N[C@H]1C=C[C@H](n2ccc(N)nc2=O)O[C@@H]1C(=O)O)C(=N)N.Cl	16.1 µg/mL

System: Staphylococcus aureus
Test: Antibacterial activity against NorA deleted Staphylococcus aureus incubated for 16 hrs by broth microdilution method
Format: functional, organism-based
Conditions: 16 h
Outline: (§1)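 Cation-adjusted Mueller-Hinton broth microdilution. Overnight cultures from single colonies were diluted to OD600 0.004. Final compound range was 256–2 μg mL−1 in 1:1 methanol/water vehicle, with doxycycline and vehicle controls. Plates were incubated 16 h at 37 °C. OD600 was normalized to controls, and MIC was the lowest concentration inhibiting >90% growth. Two biological replicates in duplicate; reported as a range.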

Compound	IC50
CN(CC[C@H](N)CC(=O)N[C@H]1C=C[C@H](n2ccc(N)nc2=O)O[C@@H]1C(=O)O)C(=N)N.Cl	> 256 µg/mL

Same assay, conditions: time 16 hrs

Compound	MIC
CN(CC[C@H](N)CC(=O)N[C@H]1C=C[C@H](n2ccc(N)nc2=O)O[C@@H]1C(=O)O)C(=N)N.Cl	> 256 µg/mL

System: Staphylococcus aureus
Test: Antibacterial activity against wild type Staphylococcus aureus 8810 incubated for 16 hrs by broth microdilution method
Format: functional, organism-based
Conditions: Staphylococcus aureus, 8810, 16 h
Outline: as §1

Compound	IC50
CN(CC[C@H](N)CC(=O)N[C@H]1C=C[C@H](n2ccc(N)nc2=O)O[C@@H]1C(=O)O)C(=N)N.Cl	77 µg/mL

Same assay, conditions: Staphylococcus aureus, 8810; time 16 hrs

Compound	MIC
CN(CC[C@H](N)CC(=O)N[C@H]1C=C[C@H](n2ccc(N)nc2=O)O[C@@H]1C(=O)O)C(=N)N.Cl	128 µg/mL

System: Staphylococcus aureus
Test: Antibacterial activity against methicillin resistant Staphylococcus aureus ATCC 43300 incubated for 16 hrs by broth microdilution method
Format: functional, organism-based
Conditions: ATCC 43300, 16 h
Outline: as §1

Compound	IC50
CN(CC[C@H](N)CC(=O)N[C@H]1C=C[C@H](n2ccc(N)nc2=O)O[C@@H]1C(=O)O)C(=N)N.Cl	79.7 µg/mL

Same assay, conditions: ATCC 43300, time 16 hrs

Compound	MIC
CN(CC[C@H](N)CC(=O)N[C@H]1C=C[C@H](n2ccc(N)nc2=O)O[C@@H]1C(=O)O)C(=N)N.Cl	128 µg/mL

System: Klebsiella pneumoniae
Test: Antibacterial activity against Klebsiella pneumoniae ATCC 29665 incubated for 16 hrs by broth microdilution method
Format: functional, organism-based
Conditions: ATCC 29665, 16 h

Compound	IC50
CN(CC[C@H](N)CC(=O)N[C@H]1C=C[C@H](n2ccc(N)nc2=O)O[C@@H]1C(=O)O)C(=N)N.Cl	74.8 µg/mL

Same assay, conditions: ATCC 29665, time 16 hrs

Compound	MIC
CN(CC[C@H](N)CC(=O)N[C@H]1C=C[C@H](n2ccc(N)nc2=O)O[C@@H]1C(=O)O)C(=N)N.Cl	128 µg/mL

System: Pseudomonas aeruginosa
Test: Antibacterial activity against MexAB-OprM deleted Pseudomonas aeruginosa incubated for 16 hrs by broth microdilution method
Format: functional, organism-based
Conditions: 16 h

Compound	IC50
CN(CC[C@H](N)CC(=O)N[C@H]1C=C[C@H](n2ccc(N)nc2=O)O[C@@H]1C(=O)O)C(=N)N.Cl	73 µg/mL

Same assay, conditions: time 16 hrs

Compound	MIC
CN(CC[C@H](N)CC(=O)N[C@H]1C=C[C@H](n2ccc(N)nc2=O)O[C@@H]1C(=O)O)C(=N)N.Cl	128 µg/mL

System: Acinetobacter baumannii
Test: Antibacterial activity against Acinetobacter baumannii ATCC 17978 incubated for 16 hrs by broth microdilution method
Format: functional, organism-based
Conditions: ATCC 17978, 16 h

Compound	IC50
CN(CC[C@H](N)CC(=O)N[C@H]1C=C[C@H](n2ccc(N)nc2=O)O[C@@H]1C(=O)O)C(=N)N.Cl	70.4 µg/mL

Same assay, conditions: ATCC 17978, time 16 hrs

Compound	MIC
CN(CC[C@H](N)CC(=O)N[C@H]1C=C[C@H](n2ccc(N)nc2=O)O[C@@H]1C(=O)O)C(=N)N.Cl	128 µg/mL

System: Candida albicans
Test: Antifungal activity against Candida albicans incubated for 16 hrs by broth microdilution method
Format: functional
Conditions: not given

Compound	MIC
CN(CC[C@H](N)CC(=O)N[C@H]1C=C[C@H](n2ccc(N)nc2=O)O[C@@H]1C(=O)O)C(=N)N.Cl	64 µg/mL

System: Saccharomyces cerevisiae
Test: Antifungal activity against Saccharomyces cerevisiae incubated for 16 hrs by broth microdilution method
Format: functional
Conditions: not given

Compound	MIC
CN(CC[C@H](N)CC(=O)N[C@H]1C=C[C@H](n2ccc(N)nc2=O)O[C@@H]1C(=O)O)C(=N)N.Cl	16 µg/mL

System: not listed separately
Test: Selectivity index, ratio of CC50 for human MRC5 cells to IC50 for NorA deleted Staphylococcus aureus
Format: toxicity
Conditions: read-out: Ratio CC50/IC50

Compound	selectivity ratio
CN(CC[C@H](N)CC(=O)N[C@H]1C=C[C@H](n2ccc(N)nc2=O)O[C@@H]1C(=O)O)C(=N)N.Cl	< 0.1

System: not listed separately
Test: Selectivity index, ratio of CC50 for human MRC5 cells to IC50 for Staphylococcus aureus
Format: toxicity
Conditions: read-out: Ratio CC50/IC50

Compound	selectivity ratio
CN(CC[C@H](N)CC(=O)N[C@H]1C=C[C@H](n2ccc(N)nc2=O)O[C@@H]1C(=O)O)C(=N)N.Cl	0.2

System: not listed separately
Test: Selectivity index, ratio of CC50 for human MRC5 cells to IC50 for methicillin resistant Staphylococcus aureus
Format: toxicity
Conditions: read-out: Ratio CC50/IC50

Compound	selectivity ratio
CN(CC[C@H](N)CC(=O)N[C@H]1C=C[C@H](n2ccc(N)nc2=O)O[C@@H]1C(=O)O)C(=N)N.Cl	0.2

System: not listed separately
Test: Selectivity index, ratio of CC50 for human MRC5 cells to IC50 for Enterococcus faecalis ATCC 29212
Format: toxicity
Conditions: read-out: Ratio CC50/IC50

Compound	selectivity ratio
CN(CC[C@H](N)CC(=O)N[C@H]1C=C[C@H](n2ccc(N)nc2=O)O[C@@H]1C(=O)O)C(=N)N.Cl	0.3

System: not listed separately
Test: Selectivity index, ratio of CC50 for human MRC5 cells to IC50 for vancomycin-resistant Enterococcus
Format: toxicity
Conditions: read-out: Ratio CC50/IC50

Compound	selectivity ratio
CN(CC[C@H](N)CC(=O)N[C@H]1C=C[C@H](n2ccc(N)nc2=O)O[C@@H]1C(=O)O)C(=N)N.Cl	< 0.1

System: not listed separately
Test: Selectivity index, ratio of CC50 for human MRC5 cells to IC50 for Klebsiella pneumoniae ATCC 29665
Format: toxicity
Conditions: read-out: Ratio CC50/IC50

Compound	selectivity ratio
CN(CC[C@H](N)CC(=O)N[C@H]1C=C[C@H](n2ccc(N)nc2=O)O[C@@H]1C(=O)O)C(=N)N.Cl	0.2

System: not listed separately
Test: Selectivity index, ratio of CC50 for human MRC5 cells to IC50 for MexAB-OprM deleted Pseudomonas aeruginosa
Format: toxicity
Conditions: read-out: Ratio CC50/IC50

Compound	selectivity ratio
CN(CC[C@H](N)CC(=O)N[C@H]1C=C[C@H](n2ccc(N)nc2=O)O[C@@H]1C(=O)O)C(=N)N.Cl	0.2

System: not listed separately
Test: Selectivity index, ratio of CC50 for human MRC5 cells to IC50 for Acinetobacter baumannii ATCC 17978
Format: toxicity
Conditions: read-out: Ratio CC50/IC50

Compound	selectivity ratio
CN(CC[C@H](N)CC(=O)N[C@H]1C=C[C@H](n2ccc(N)nc2=O)O[C@@H]1C(=O)O)C(=N)N.Cl	0.2

System: Enterococcus faecalis
Test: Antibacterial activity against Enterococcus faecalis ATCC 29212 incubated for 20 hrs by broth microdilution method
Conditions: ATCC 29212, 20 h

Compound	IC50	MIC
CN(CC[C@H](N)CC(=O)N[C@H]1C=C[C@H](n2ccc(N)nc2=O)O[C@@H]1C(=O)O)C(=N)N.Cl	52.5 µg/mL	128 µg/mL

System: Enterococcus
Test: Antibacterial activity against vancomycin-resistant Enterococcus incubated for 20 hrs by broth microdilution method
Conditions: not given

Compound	IC50	MIC
CN(CC[C@H](N)CC(=O)N[C@H]1C=C[C@H](n2ccc(N)nc2=O)O[C@@H]1C(=O)O)C(=N)N.Cl	> 256 µg/mL	> 256 µg/mL
